Source: PubChem BioAssay
FLuc inhib CS = inhibits firefly luciferase, flagging false hits in luciferase inhibition screens; inhibition, % at 10 µM; ATPLite firefly luciferase biochemical luminescence, 10 min; P08659; actives 1.5% (n = 200,000);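 active = inhibition above about 50% when tested at 10 µM, limit read from the data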
Target sequence (P08659 whole entry, looked up): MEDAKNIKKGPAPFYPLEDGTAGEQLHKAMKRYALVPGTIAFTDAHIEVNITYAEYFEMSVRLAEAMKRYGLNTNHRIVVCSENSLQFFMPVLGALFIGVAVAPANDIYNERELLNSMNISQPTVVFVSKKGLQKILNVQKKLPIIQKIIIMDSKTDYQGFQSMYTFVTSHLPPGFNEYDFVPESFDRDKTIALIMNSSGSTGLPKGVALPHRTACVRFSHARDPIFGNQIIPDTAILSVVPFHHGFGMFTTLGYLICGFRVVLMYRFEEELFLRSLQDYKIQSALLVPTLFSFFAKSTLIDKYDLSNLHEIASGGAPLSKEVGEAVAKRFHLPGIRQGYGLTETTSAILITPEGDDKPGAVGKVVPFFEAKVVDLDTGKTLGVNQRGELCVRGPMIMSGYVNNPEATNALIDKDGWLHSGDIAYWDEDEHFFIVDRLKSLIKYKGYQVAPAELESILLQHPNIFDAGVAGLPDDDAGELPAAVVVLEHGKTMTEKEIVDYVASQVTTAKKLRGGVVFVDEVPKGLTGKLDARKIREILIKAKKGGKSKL
HSP90 inh = blocks HSP90-mediated luciferase refolding in reticulocyte lysate | Rabbit reticulocyte lysate, luciferase refolding luminescence, 3 h | inhibition, % at 5.6 µM | actives 0.91% (n = 290,000);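 active = inhibition above the screen-wide mean plus 3 SD, computed separately per campaign, cut at about 16% in these data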;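 note: 0% = DMSO wells and 100% = 60 µM geldanamycin wells; inhibitors lower the luminescence because luciferase stays unfolded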
TRAIL sens C8 = sensitizes caspase-8 expressing cells to TRAIL; AID 624354; actives 1% (n = 360,000); inhibition (viability loss, TRAIL sensitization), % at 10 µM; NB7+C8 cells + TRAIL, ATPlite viability luminescence;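 active = compounds causing at least 50% loss of cell viability in the single-dose screen, relative to plate controls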
FLuc stim CS = affects firefly luciferase, flagging false hits in luciferase stimulation screens; P08659; ATPlite luciferase biochemical, luminescence, 10 min; 0 = ATP-free wells, 1 = DMSO control; activation factor at 10 µM; 200,000 tested, under 10 active;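 active = luciferase activation factor, scaled between plate controls, of at least 2 with compound at 10 µM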
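Assay system – cell-free luciferase reagent · Medium – PBS-based ATP solution · Dosing – test compounds dosed from 2 mM stocks in 100% DMSO · Timing – 10 min, room temperature · Technique – light output (luminescence) · Measure – luminescence gain marking luciferase activators · Controls – No-ATP low control, compound-free enzyme-plus-ATP high control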
STAT3 inh = reduces IL-6 driven STAT3 reporter signal; AID 862; inhibition, % at 5.5 µM; actives 0.89% (n = 190,000); U3A cells, IL-6 STAT3-luciferase reporter, luminescence; host cell line lacks STAT1;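 active = inhibition above the mean inhibition across all screened compounds plus 3 SD, cut at about 44% in these data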;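 note: 0% = DMSO only wells and 100% = 100 µM nifuroxazide control wells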
PPC-1+TRAIL kill = compounds killing PPC-1 cancer cells with TRAIL present (potentiator screen, no TRAIL-free arm). PPC-1 cells + TRAIL, ATPLite viability luminescence. cell killing (% activity), % at 4 µM or 5 µM. actives 0.41% (n = 220,000). AID 1443;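 active = cell killing above 50% in the first pass at 4 µM, then a duplicate retest at 5 µM averaging 50% or more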;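 note: plate controls were cells with TRAIL plus DMSO for no effect and medium-only wells lacking cells for full effect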
Numbers without * were called inactive; nt = not tested or not shown. This is a sample that favours compounds with a hit; in the whole collection about 2.2% have one here.

SMILES	FLuc inhib CS	HSP90 inh	TRAIL sens C8	FLuc stim CS	STAT3 inh	PPC-1+TRAIL kill
COc1cc(OC)c(C(=O)O/N=C(\N)c2cccc(C)c2)cc1OC	nt	-4.5	4.9	nt	nt	nt
N/C(=N\OC(=O)c1ccco1)c1ccc(Br)cc1	33.5	-5.2	2.8	0.7	15.5	0.0
CCOC(=O)N1CCN(S(=O)(=O)c2cc(OCC(=O)NC3CCCCC3)c(C)cc2Cl)CC1	-5.0	-5.8	4.4	1.1	6.5	-5.6
NC(=O)Oc1cccc(OC(N)=O)c1	nt	0.5	10.9	nt	nt	-17.6
CC(=O)Nc1sc2c(c1-c1nc3ccccc3s1)CN(C(C)C)CC2	nt	nt	53.6*	nt	nt	nt
CCOc1ccc(/C=C/C(=O)c2c(O)cc(C)oc2=O)cc1	nt	-3.1	66.3*	nt	nt	nt
CCOC(=O)c1ccc(N/C=C/C(=O)c2ccco2)cc1	61.6*	5.4	50.6*	0.4	42.9	25.9
Nc1ccc2nn(-c3ccc(F)cc3)nc2c1	nt	8.3	26.9	nt	nt	nt
O=CNc1cc(-c2ccc(C(=O)NC3CC3)cc2)cn2c(-c3ccc(F)cc3)cnc12	nt	nt	6.8	nt	nt	nt
COc1cccc(CN(CC(=O)NC2CCCC2)C(=O)Cn2nnc(-c3cccs3)n2)c1	-7.7	5.3	3.9	1.1	9.6	-3.2
O=C(N/N=C/c1c(O)ccc2ccccc12)c1[nH]ncc1Br	7.4	-2.8	22.4	0.9	8.8	40.9
CCn1c(=O)c([N+](=O)[O-])c(Cl)c2ccccc21	-8.2	2.4	51.9*	1.1	7.5	12.3
CCCC(=O)Nc1ccc(C2C(=O)c3ccccc3C2=O)cc1	nt	6.8	75.9*	nt	nt	nt
CCc1ccc(-c2nc(CCl)cs2)cc1	64.8*	0.3	15.0	0.4	4.9	-7.3
COc1ccc(Cn2cc(CN3CC(N4CCN(C)CC4)CS3(=O)=O)nn2)cc1 (configuration not stated)	nt	nt	11.1	nt	nt	nt
COc1cc(N)c(C(=O)c2nccc3cc(OC)c(OC)cc23)cc1OC	nt	-3.7	15.5	nt	nt	nt
CC(C)c1ccc(OCc2cccc(C(=O)N/N=C/c3cccnc3)c2)cc1	42.4	11.5	52.9*	0.6	56.8*	64.0*
COc1ccc(-c2nnc(SCC(=O)c3[nH]c(C)c(C(C)=O)c3C)o2)cc1	-3.9	2.8	48.4*	1	30.2	10.1
COc1cc(/C=N/Nc2cccc3cccnc23)cc(OC)c1O	85.9*	3.2	43.0	0.1	2.8	15.1
O=C(C[C@H]1C/C=C\CC[C@H](Cc2ccc(F)cc2)C(=O)O[C@H](c2ccccc2)CNC1=O)N[C@H](CO)Cc1ccccc1	nt	nt	-5.8	nt	nt	nt
CC1(C)N=C(N)N=C(N)N1c1cccc(CC(=O)Nc2ccccc2)c1	nt	nt	78.0*	nt	nt	nt
CC(C)c1cccc(-c2ccc3c(c2)S(=O)(=O)c2cccc(C(=O)NCc4ccccc4Cl)c2C3=O)c1	nt	nt	67.7*	nt	nt	nt
CC1(C(=O)Nc2ccc3nc[nH]c3c2)CCN1C(=O)C/C=C/c1ccccc1 (configuration not stated)	nt	nt	-8.1	nt	nt	nt
COC(=O)C(C)N1C(=O)S/C(=C/c2cc(C)n(-c3ccccn3)c2C)C1=O (configuration not stated)	58.4*	11.4	58.4*	0.4	-8.3	22.4
O=C1NC2(CCCCC2)C(=O)N1CC(=O)N(Cc1ccccc1)c1ccccc1	nt	-1.1	8.3	nt	nt	nt
SMILES	FLuc inhib CS	HSP90 inh	TRAIL sens C8	FLuc stim CS	STAT3 inh	PPC-1+TRAIL kill
CCOc1ccc(/C=C/C(=O)c2c(O)c3ccccc3oc2=O)cc1	67.3*	-5.1	22.1	0.3	-2.9	15.7
CCOC(=O)c1c(NC(=O)C(=O)N/N=C/c2ccccc2OC)sc2c1CCCCC2	58.8*	3.6	-6.7	0.4	2.0	13.4
Cc1ccccc1C(=O)O/N=C(\N)Cc1cccs1	nt	2.0	92.1*	nt	nt	nt
Cc1ccc(C(=O)Nc2nc3ccccc3s2)s1	59.9*	15.7	48.8	0.4	41.2	45.6
CCc1cccc(CC)c1-n1c(SCC(=O)N2CCCc3ccccc32)nc(O)cc1=O	nt	nt	-8.1	nt	nt	nt
CCOC(=O)N1CCC(Nc2c(-c3ccc(C)cc3)c(=O)c2=O)CC1	4.2	2.0	60.2*	1	-1.3	37.0
CCN(CC)C(=O)COc1ccc(/C(C)=N/NC(=O)c2ccccc2O)cc1	63.2*	-0.8	34.8	0.4	4.0	36.5
Cn1/c(=N/N=C/c2ccccn2)sc2ccccc21	59.4*	-1.3	21.0	0.4	-15.0	21.8
COc1ccc(-n2nc(C(=O)NCC(=O)N3CCN(c4ccccc4F)CC3)c3ccccc3c2=O)cc1OC	nt	6.0	53.1*	nt	nt	nt
O=S(=O)(c1cnc(Cl)c(Cl)c1)N1CCc2ccccc21	nt	14.9	11.9	nt	nt	79.9*
COC(=O)Cc1ccc(NC(=S)N2CCCC(CO)C2)cc1 (configuration not stated)	93.2*	4.4	75.2*	0.1	6.0	63.0*
O=C(N/N=C/c1ccccn1)c1ccccc1	55.9*	1.7	39.0	0.4	1.0	-5.4
CCN1CCN(Cc2ccc(NC(=O)c3cc(NC(=O)c4cc(-c5ccc(OC)cc5)n[nH]4)cc(OC)c3)cc2C(F)(F)F)CC1	nt	nt	87.6*	nt	nt	31.2
CCOC(=O)Cc1ccc2sc(-c3ccccc3)nc2c1	73.6*	1.5	39.0	0.3	7.8	-5.3
COC1=C(OC)C(=O)C(CCCCCCCCCCO)=C(C)C1=O	2.0	27.4*	-12.4	1	nt	9.8
NS(=O)(=O)c1ccc(N=Nc2ccc(O)c3ncccc23)cc1	nt	-0.9	45.1	nt	nt	nt
CC(=O)c1cccc(NC(=O)c2cccc(S(=O)(=O)N3CCOCC3)c2)c1	nt	-2.2	-2.6	nt	nt	nt
Cc1cccc(NC(=O)CCc2ccc(N3C(N)=NC(N)=NC3(C)C)cc2)c1	nt	nt	79.8*	nt	nt	nt
COc1cccc2sc3ccc(C#Cc4ccc(N)cc4)cc3c(=O)c12	nt	1.1	14.3	nt	nt	nt
CCC(=O)N1CCN(c2ccc(NC(=O)c3ccc([N+](=O)[O-])o3)cc2Cl)CC1	-4.5	5.2	70.0*	1	-8.3	30.8
Cc1ccc(NC(=S)c2ccncc2)c(C)c1	nt	2.8	-3.0	nt	nt	nt
CCN1C(=O)C(C(=O)c2ccccc2)SC1=S (configuration not stated)	0.1	-3.9	-2.9	1	3.6	10.2
CN(Cc1ccc2ccccc2c1)C(=O)c1ccc(C(F)(F)F)cc1	nt	-2.6	-5.2	nt	nt	nt
COc1cccc(NC(=O)Nc2cccc(C(=O)O)c2)c1	49.4	76.7*	25.0	0.5	91.6*	21.4
Cc1ccc(/C=C2\C(=O)ON=C2c2ccccc2)o1	60.1*	2.7	-7.8	0.4	2.4	11.2
O=C(/C=C/c1ccco1)Nc1ccccc1C(=O)O	79.9*	7.3	48.0*	0.2	20.5	19.5
CCc1ccc(NC(=O)c2ccc3ncsc3c2)cc1	45.0	-5.5	nt	0.6	-10.7	33.2
N/C(=N\OC(=O)Cc1ccccc1)c1cccnc1	1.7	-1.3	5.0	1	15.8	-0.3
